The values below come from ChEMBL document CHEMBL4725360, “Optimization of Acetazolamide-Based Scaffold as Potent Inhibitors of Vancomycin-Resistant Enterococcus” (J Med Chem, 2020).

≈ marks a conversion by molar mass, not a printed value. Calls of active or inactive are those of the source. No cut-off for these calls is given here.

Series [1] relates to Enterococcus faecium. The experiment in a line: Antibacterial activity against Enterococcus faecium HM965 incubated for 18 to 20 hrs under aerobic condition by CLSI protocol based broth microdilution assay. The note with it: time hrs 18-20. Type of series: functional. The essentials:
(§1)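 Broth microdilution per CLSI. Strains grown aerobically overnight on trypticase soy agar at 37 °C. Inoculum set to 0.5 McFarland, diluted in trypticase soy broth to about 5 × 10⁵ CFU/mL. Agents serially diluted, plates incubated aerobically at 37 °C for 18–20 h. MIC is the lowest concentration with no visible growth. Compound stocks 10 mg/mL in DMSO.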

Series [2] has as its system Enterococcus faecalis. The experiment in a line: Antibacterial activity against Enterococcus faecalis NR-31975 incubated for 18 to 20 hrs under aerobic condition by CLSI protocol based broth microdilution assay. Type of series: functional, organism-based. The note with it: time hrs 18-20. The method, boiled down:
as §1

In series [3] the test system is Enterococcus faecium. As to the kind of experiment: Inhibition of carbonic anhydrase in Enterococcus faecium ATCC 700221 assessed as antibacterial activity incubated for 18 to 20 hrs in presence of ambient air by CLSI protocol based broth microdilution assay. The note with it: time hrs 18-20. The essentials: (§2)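 CLSI broth microdilution: inoculum about 5 × 10⁵ CFU/mL in trypticase soy broth with serial dilutions of agents. Paired plates incubated at 37 °C for 18–20 h, one set in ambient air ("normal"), the other under 5% CO₂. MIC is the lowest concentration completely inhibiting visible growth.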

The subject of series [4] is Enterococcus faecium. As to the kind of experiment: Inhibition of carbonic anhydrase in Enterococcus faecium ATCC 700221 assessed as antibacterial activity incubated for 18 to 20 hrs in presence of 5% CO2 by CLSI protocol based broth microdilution assay. The note with it: time hrs 18-20. The essentials: as §2
The subject of series [5] is Enterococcus faecalis. As to the kind of experiment: Antibacterial activity against Enterococcus faecalis NR-31970 incubated for 18 to 20 hrs under aerobic condition by CLSI protocol based broth microdilution assay. Type of series: functional, organism-based. The note with it: time hrs 18-20. The essentials:
as §1

The test system of series [6] is Enterococcus faecium. As to the kind of experiment: Antibacterial activity against Enterococcus faecium NR-31971 incubated for 18 to 20 hrs under aerobic condition by CLSI protocol based broth microdilution assay. The format is functional. The settings on record: time hrs 18-20. The method, boiled down:
as §1

In series [7] the test system is Enterococcus faecium. The experiment in a line: Antibacterial activity against Enterococcus faecium NR-31916 incubated for 18 to 20 hrs under aerobic condition by CLSI protocol based broth microdilution assay. The format is functional. The note with it: time hrs 18-20. The essentials: as §1
Series [8] has as its system Enterococcus faecium. The experiment in a line: Antibacterial activity against Enterococcus faecium NR-32065 incubated for 18 to 20 hrs under aerobic condition by CLSI protocol based broth microdilution assay. Type of series: functional. The settings on record: time hrs 18-20. The method, boiled down: as §1
In series [9] the test system is Enterococcus faecium. As to the kind of experiment: Antibacterial activity against Enterococcus faecium HM968 incubated for 18 to 20 hrs under aerobic condition by CLSI protocol based broth microdilution assay. The format is functional. The note with it: time hrs 18-20. The essentials:
as §1

Series [10] has as its system Enterococcus faecium. The experiment in a line: Antibacterial activity against Enterococcus faecium NR-28978 incubated for 18 to 20 hrs under aerobic condition by CLSI protocol based broth microdilution assay. Type of series: functional. The settings on record: time hrs 18-20. The essentials:
as §1

The nature of series [11]: Cytotoxicity against human Caco2 cells incubated for 2 hrs by MTS assay. The settings on record: Caco-2 cells. Type of series: cell-based. The method, boiled down: (§3)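 Caco-2 cells maintained in DMEM with 10% FBS, non-essential amino acids and penicillin-streptomycin at 37 °C, 5% CO₂. Compound exposure for 2 h in serum-free medium at several concentrations; DMSO-matched controls. Viability expressed relative to DMSO controls (mean ± SD), and CC₅₀ derived.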

Another series deals with Caco-2. As to the kind of experiment: Cytotoxicity against human Caco2 cells at 128 ug/ml incubated for 2 hrs by MTS assay. The format is cell-based. The settings on record: caco-2, 2 h, dose 128 µg/ml. The essentials: as §3
The subject of series [12] is Enterococcus faecalis. As to the kind of experiment: Antibacterial activity against Enterococcus faecalis HM-334 incubated for 18 to 20 hrs under aerobic condition by CLSI protocol based broth microdilution assay. Type of series: functional. The note with it: time hrs 18-20. The essentials:
as §1

In series [13] the test system is Enterococcus faecium. As to the kind of experiment: Antibacterial activity against Enterococcus faecium NR-31903 incubated for 18 to 20 hrs under aerobic condition by CLSI protocol based broth microdilution assay. The format is functional. The note with it: time hrs 18-20. The essentials: as §1
In series [14] the test system is Enterococcus faecium. The experiment in a line: Antibacterial activity against Enterococcus faecium NR-31972 incubated for 18 to 20 hrs under aerobic condition by CLSI protocol based broth microdilution assay. The note with it: time hrs 18-20. Type of series: functional. The essentials:
as §1

For series [15], the system named is Enterococcus faecium. The experiment in a line: Antibacterial activity against Enterococcus faecium NR-31914 incubated for 18 to 20 hrs under aerobic condition by CLSI protocol based broth microdilution assay. Type of series: functional. The note with it: time hrs 18-20. The essentials:
as §1

Series [16] has as its system Enterococcus faecalis. The experiment in a line: Antibacterial activity against Enterococcus faecalis HM-335 incubated for 18 to 20 hrs under aerobic condition by CLSI protocol based broth microdilution assay. The format is functional. The note with it: time hrs 18-20. The method, boiled down: as §1
In series [17] the test system is Enterococcus faecium. The experiment in a line: Antibacterial activity against Enterococcus faecium NR-32052 incubated for 18 to 20 hrs under aerobic condition by CLSI protocol based broth microdilution assay. Type of series: functional. The note with it: time hrs 18-20. The essentials: as §1

In turn, `NS(=O)(=O)c1nnc(NC(=O)CC2CCC2)s1` showed an MIC in the series on Enterococcus faecium [1] of 0.25 mg/L (≈ 0.905 µM).
Take `NS(=O)(=O)c1nnc(NC(=O)C2CCC2)s1`: the outcome in the series on Enterococcus faecalis [2] and with Enterococcus faecalis [5] was Active. In addition, in the series on Enterococcus faecium [3], the inhibition entry was “Active”. Also, the inhibition entry with Enterococcus faecium [4] was “inactive”. The compound further displayed an MIC with Enterococcus faecium [1] of 0.5 mg/L (≈ 1.91 µM).
Take `CCCCCCC(=O)Nc1nnc(S(N)(=O)=O)s1`: the MIC in the series on Enterococcus faecium [6] is 0.03 mg/L (≈ 0.103 µM); against Enterococcus faecium [7], 0.06 mg/L (≈ 0.205 µM); with Enterococcus faecium [8] it was 0.03 mg/L (≈ 0.103 µM); against Enterococcus faecium [1], 0.015 mg/L (≈ 0.0513 µM); against Enterococcus faecium [9], 0.015 mg/L (≈ 0.0513 µM); in the series with Enterococcus faecium [10], 0.06 mg/L (≈ 0.205 µM). The MIC in the series with Enterococcus faecalis [12] is 0.015 mg/L (≈ 0.0513 µM); in the series on Enterococcus faecium [13], 0.03 mg/L (≈ 0.103 µM); against Enterococcus faecium [14], 0.03 mg/L (≈ 0.103 µM); with Enterococcus faecium [15] it was 0.03 mg/L (≈ 0.103 µM); in the series with Enterococcus faecalis [16], 0.015 mg/L (≈ 0.0513 µM); against Enterococcus faecium [17], 0.03 mg/L (≈ 0.103 µM). Also, the outcome in the series on Enterococcus faecalis [2] and in the series on Enterococcus faecalis [5] was Active. The inhibition entry with Enterococcus faecium [3] was “Active”. Moreover, in the series on Enterococcus faecium [4], the inhibition entry was “inactive”. Besides, the CC50 at 2 h in [11] is > 128 mg/L. Besides, the Activity entry in the series on Caco-2 is listed as “Non-Toxic”.
For the compound `NS(=O)(=O)c1nnc(NC(=O)C2CC2)s1`, the outcome in the series with Enterococcus faecalis [2] and in the series on Enterococcus faecalis [5] was Active. For the same compound, in the series on Enterococcus faecium [1], the MIC came to 2 mg/L (≈ 8.06 µM).
Turning to `NS(=O)(=O)c1nnc(NC(=O)c2ccccc2)s1`, the MIC against Enterococcus faecium [1] was determined as 2 mg/L (≈ 7.03 µM).
For the compound `NS(=O)(=O)c1nnc(NC(=O)CC2CC2)s1`, the MIC with Enterococcus faecium [6] came to 0.5 mg/L (≈ 1.91 µM); in the series with Enterococcus faecium [7], 0.25 mg/L (≈ 0.953 µM); against Enterococcus faecium [8], 0.25 mg/L (≈ 0.953 µM); in the series on Enterococcus faecium [1] it was 0.25 mg/L (≈ 0.953 µM); with Enterococcus faecium [9], 0.5 mg/L (≈ 1.91 µM); in the series on Enterococcus faecium [10], 1 mg/L (≈ 3.81 µM). Further, the MIC was 0.5 mg/L (≈ 1.91 µM) in the series with Enterococcus faecalis [12]; 0.25 mg/L (≈ 0.953 µM) in the series on Enterococcus faecium [13]; 0.5 mg/L (≈ 1.91 µM) against Enterococcus faecium [14]; 0.5 mg/L (≈ 1.91 µM) against Enterococcus faecium [15]; 0.25 mg/L (≈ 0.953 µM) in the series on Enterococcus faecalis [16]; 0.25 mg/L (≈ 0.953 µM) against Enterococcus faecium [17]. In the series on Enterococcus faecium [3], the inhibition entry is “Active”. Further, the inhibition result in the series on Enterococcus faecium [4] was “inactive”. Moreover, the CC50 at 2 h in [11] is > 128 mg/L. In addition, the Activity result in the series on Caco-2 was “Non-Toxic”.
Consider `CC(C)(C)C(=O)Nc1nnc(S(N)(=O)=O)s1`, for which the MIC against Enterococcus faecium [6] is 0.5 mg/L (≈ 1.89 µM); against Enterococcus faecium [7], 0.5 mg/L (≈ 1.89 µM); against Enterococcus faecium [8], 0.25 mg/L (≈ 0.946 µM); in the series with Enterococcus faecium [1], 0.25 mg/L (≈ 0.946 µM); with Enterococcus faecium [9], 0.5 mg/L (≈ 1.89 µM); against Enterococcus faecium [10] it was 0.25 mg/L (≈ 0.946 µM). Besides, the MIC was 0.5 mg/L (≈ 1.89 µM) in the series on Enterococcus faecalis [12]; 0.5 mg/L (≈ 1.89 µM) with Enterococcus faecium [13]; 1 mg/L (≈ 3.78 µM) against Enterococcus faecium [14]; 0.5 mg/L (≈ 1.89 µM) against Enterococcus faecium [15]; 0.5 mg/L (≈ 1.89 µM) in the series with Enterococcus faecalis [16]; 0.5 mg/L (≈ 1.89 µM) in the series with Enterococcus faecium [17]. The result in the series with Enterococcus faecalis [2] and in the series with Enterococcus faecalis [5] was Active. Moreover, the CC50 at 2 h in series [11] is > 128 mg/L. Also, in the series with Caco-2, the Activity entry is reported as “Non-Toxic”.
Turning to `CC(C)C(=O)Nc1nnc(S(N)(=O)=O)s1`, in the series on Enterococcus faecium [3], the inhibition entry was “Active”. In the series on Enterococcus faecium [4], the inhibition entry was “inactive”. Moreover, the lowest concentration to inhibit growth against Enterococcus faecium [1] (MIC) was 1 mg/L (≈ 4 µM).
On to `NS(=O)(=O)c1nnc(NC(=O)CN2CCCC2)s1`, for which the inhibition result with Enterococcus faecium [3] was “Active”. The inhibition entry in the series on Enterococcus faecium [4] is “inactive”. For the same compound, in the series with Enterococcus faecium [1], the MIC turned out to be 1 mg/L (≈ 3.43 µM).
On to `NS(=O)(=O)c1nnc(NC(=O)C2CCCCC2)s1`, for which the MIC in the series on Enterococcus faecium [6] is 0.5 mg/L (≈ 1.72 µM); in the series on Enterococcus faecium [7], 0.25 mg/L (≈ 0.861 µM); with Enterococcus faecium [8], 0.5 mg/L (≈ 1.72 µM); against Enterococcus faecium [1], 0.25 mg/L (≈ 0.861 µM); with Enterococcus faecium [9] it was 0.5 mg/L (≈ 1.72 µM); against Enterococcus faecium [10], 0.5 mg/L (≈ 1.72 µM). For the same compound, the MIC amounted to 0.25 mg/L (≈ 0.861 µM) in the series with Enterococcus faecalis [12]; 0.5 mg/L (≈ 1.72 µM) against Enterococcus faecium [13]; 0.25 mg/L (≈ 0.861 µM) in the series with Enterococcus faecium [14]; 0.5 mg/L (≈ 1.72 µM) in the series with Enterococcus faecium [15]; 0.5 mg/L (≈ 1.72 µM) with Enterococcus faecalis [16]; 0.5 mg/L (≈ 1.72 µM) against Enterococcus faecium [17]. Moreover, the result with Enterococcus faecalis [2] and in the series on Enterococcus faecalis [5] was Active. Moreover, the CC50 at 2 h in series [11] was > 128 mg/L. Further, in the series on Caco-2, the Activity result is given as “Non-Toxic”.
Turning to `CCCC(=O)Nc1nnc(S(N)(=O)=O)s1`, the inhibition result in the series on Enterococcus faecium [3] was “Active”. The inhibition result in the series with Enterococcus faecium [4] is “inactive”. In the series with Enterococcus faecium [1], the MIC was determined as 0.5 mg/L (≈ 2 µM).
Turning to `CC(=O)Nc1ncc(S(N)(=O)=O)s1`, the minimal inhibitory concentration (MIC) with Enterococcus faecium [1] is > 64 mg/L.
For the compound `CN1CCN(CC(=O)Nc2nnc(S(N)(=O)=O)s2)CC1`, the inhibition result with Enterococcus faecium [3] is “Active”. In the series on Enterococcus faecium [4], the inhibition result is “inactive”. This compound also came in with an MIC against Enterococcus faecium [1] of 8 mg/L (≈ 25 µM).
